Results on twelve compounds are retold here after ChEMBL document CHEMBL1122081, “2-(Aminomethyl)phenols, a new class of saluretic agents. 4. Effects of oxygen and/or nitrogen substitution” (J Med Chem, 1982).

SMILES strings stand for the structures.

Common to all, as to conditions: in vivo
Data set [1] has as its system Canis familiaris. Kind of data set: Saluretic property was estimated by the excretion of Na+ in dog administered intravenously; microequiv of Na+/min at 5 mg/kg iv stat, 100-249. Type of data set: ADME, organism-based, Canis lupus familiaris. On the set-up: dose 5 mg/kg, route intravenous. In a few lines:
(§1)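 Dogs of 15-20 kg were given a single stat intravenous dose of 5 mg/kg and Na+ excretion was measured in microequiv/min. The score is the average of two dogs, or three where designated.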

In data set [2] the test system is Rattus norvegicus. Kind of data set: Saluretic property was estimated by the excretion of Na+ in rat administered orally; microequiv of Na+ at 50 mg/kg […]. Format: ADME, organism-based. On the set-up: dose 50 mg/kg. The method in brief:
(§2)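 Rats dosed orally; urinary Na+ excretion (microequiv) scored per dose level. Each score is the geometric mean of three animals per cage, with three cages per dose.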

Data set [3] relates to Rattus norvegicus. Kind of data set: Saluretic property was estimated by the excretion of Na+ in rat administered orally; microequiv of Na+ at 81 mg/kg […]. Type of data set: ADME, organism-based. On the set-up: dose 81 mg/kg. In a few lines: as §2
The subject of data set [4] is Canis familiaris. Kind of data set: Saluretic property was estimated by the excretion of Na+ in dog administered intravenously; microequiv of Na+/min at 5 mg/kg iv stat, 600-799. Format: ADME, organism-based, Canis lupus familiaris. On the set-up: dose 5 mg/kg, route intravenous. The method in brief:
as §1

The subject of data set [5] is Rattus norvegicus. Briefly: Saluretic property was estimated by the excretion of Na+ in rat administered orally; microequiv of Na+ at 16.5 mg/kg […]. Format: ADME, organism-based. More on the design: dose 16.5 mg/kg. The method in brief:
as §2

The subject of data set [6] is Rattus norvegicus. Kind of data set: Saluretic property was estimated by the excretion of Na+ in rat administered orally; microequiv of Na+ at 5 mg/kg […]. Format: ADME, organism-based. More on the design: dose 5 mg/kg. The method in brief: as §2
The subject of data set [7] is Rattus norvegicus. Kind of data set: Saluretic property (excretion of Na+ in rat after PO dosing). Format: ADME, organism-based. In a few lines: as §2
The species named for data set [8] is Rattus norvegicus. Kind of data set: Saluretic property (excretion of Na+ in rat). Type of data set: ADME, organism-based. The method in brief: as §2
In data set [9] the test system is Canis familiaris. Kind of data set: Saluretic property was estimated by the excretion of Na+ in dog administered intravenously; microequiv of Na+/min at 5 mg/kg iv stat, 400-599. On the set-up: dose 5 mg/kg, route intravenous. Type of data set: ADME, organism-based, Canis lupus familiaris. In a few lines: as §1
The test system of data set [10] is Canis familiaris. Briefly: Saluretic property was estimated by the excretion of Na+ in dog administered intravenously; microequiv of Na+/min at 5 mg/kg iv stat, […]. Type of data set: ADME, organism-based, Canis lupus familiaris. On the set-up: dose 5 mg/kg, route intravenous. In a few lines:
as §1

In data set [11] the test system is Rattus norvegicus. Briefly: Saluretic property was estimated by the excretion of Na+ in rat administered orally; microequiv of Na+ at 1 mg/kg […]. More on the design: dose 1 mg/kg. Format: ADME, organism-based. The method in brief: as §2
Data set [12] concerns Canis familiaris. Kind of data set: Saluretic property was estimated by the excretion of Na+ in dog administered intravenously; microequiv of Na+/min at 5 mg/kg iv stat, 250-399. Type of data set: ADME, organism-based, Canis lupus familiaris. On the set-up: dose 5 mg/kg, route intravenous. The method in brief:
as §1

Data set [13] deals with Canis familiaris. Kind of data set: Saluretic property was estimated by the excretion of Na+ in dog administered intravenously; microequiv of Na+/min at 5 mg/kg iv stat, >900. Format: ADME, organism-based, Canis lupus familiaris. On the set-up: dose 5 mg/kg, route intravenous. The method in brief: as §1
Data set [14] relates to Canis familiaris. Briefly: Saluretic property was estimated by the excretion of Na+ in dog administered intravenously; microequiv of Na+/min at 5 mg/kg iv stat, 800-899. Format: ADME, organism-based, Canis lupus familiaris. More on the design: dose 5 mg/kg, route intravenous. In a few lines: as §1

Regarding `CCOC(=O)COc1c(I)cc(C(C)(C)C)cc1CN.Cl`, the figures for the Saluretic potency in the data set with Canis familiaris [1], in the data set with Rattus norvegicus [2] and in the data set on Rattus norvegicus [3] were 100 u equiv min-1, below 0.2 u equiv and below 0.3 u equiv, respectively.

As for `CCCCNCc1cc(C(C)(C)C)cc(I)c1O.Cl`, the Saluretic potency with Canis familiaris [4] was 600 u equiv min-1; in the data set on Rattus norvegicus [5], 2.7 u equiv; in the data set on Rattus norvegicus [6], 1.4 u equiv; in the data set with Rattus norvegicus [7], 3.3 u equiv.

As to `CCNS(=O)(=O)Oc1c(I)cc(C(C)(C)C)cc1CN.Cl`, the Saluretic potency is 1.4 u equiv in the data set with Rattus norvegicus [5]; 0.5 u equiv in the data set on Rattus norvegicus [6]; 2.4 u equiv in the data set with Rattus norvegicus [7]; 2.9 u equiv in the data set filed under Rattus norvegicus [8]; 400 u equiv min-1 in the data set on Canis familiaris [9].

Regarding `CC(C)(C)c1cc(I)c(OCC(N)=O)c(CN)c1.Cl`, the Saluretic potency is listed as 100 u equiv min-1 in the data set on Canis familiaris [1], below 0.2 u equiv with Rattus norvegicus [7] and below 0.3 u equiv in the data set listed under Rattus norvegicus [8].

For `CNCc1cc(C(C)(C)C)cc(I)c1O`, the Saluretic potency is 250 u equiv min-1 with Canis familiaris [10]; 0.7 u equiv in the data set with Rattus norvegicus [11]; 3.3 u equiv in the data set with Rattus norvegicus [5]; 2.6 u equiv in the data set on Rattus norvegicus [6]; 3.6 u equiv in the data set with Rattus norvegicus [7].

For `NCC(=O)NCc1c(O)c(Cl)cc(Cl)c1Cl`, the Saluretic potency in the data set on Canis familiaris [1] was 100 u equiv min-1; in the data set on Rattus norvegicus [7], below 0.2 u equiv min-1; in the data set listed under Rattus norvegicus [8] it was below 0.3 u equiv.

For the compound `CC(C)(C)c1cc(Cl)c(O)c(/C=N/N=C(/N)S)c1`, the Saluretic potency with Canis familiaris [1] was 100 u equiv min-1; in the data set on Rattus norvegicus [7], below 0.2 u equiv; in the data set filed under Rattus norvegicus [8] it was below 0.3 u equiv.

On to `O=C(NCc1c(O)c(Cl)cc(Cl)c1Cl)C(Cl)(Cl)Cl`, for which the Saluretic potency is 400 u equiv min-1 in the data set with Canis familiaris [12], below 0.2 u equiv in the data set on Rattus norvegicus [7] and below 0.3 u equiv in the data set listed under Rattus norvegicus [8].

`CC(C)(C)c1cc(Cl)c(O)c(CN)c1.Cl`: the Saluretic potency in the data set with Canis familiaris [13] is reported as above 900 u equiv min-1; in the data set on Rattus norvegicus [11], 2.1 u equiv; with Rattus norvegicus [5], 4.2 u equiv; in the data set with Rattus norvegicus [6] it was 3.6 u equiv; with Rattus norvegicus [7] it was 3.9 u equiv.

Regarding `CC(C)(C)c1cc(I)c(O)c(CN)c1.Cl`, the Saluretic potency in the data set on Canis familiaris [13] is given as above 900 u equiv min-1; with Rattus norvegicus [11], 2.1 u equiv; in the data set with Rattus norvegicus [5], 4.2 u equiv; with Rattus norvegicus [6], 3.6 u equiv; with Rattus norvegicus [7] it was 3.9 u equiv.

In the case of `Cl.NCc1c(O)c(Cl)cc(Cl)c1Cl`, the Saluretic potency in the data set on Canis familiaris [14] is listed as 800 u equiv min-1; in the data set on Rattus norvegicus [5], 1.4 u equiv; in the data set on Rattus norvegicus [6], 0.5 u equiv; in the data set on Rattus norvegicus [7], 2.4 u equiv; in the data set listed under Rattus norvegicus [8] it was 2.9 u equiv.

In the case of `CN(Cc1c(O)c(Cl)cc(Cl)c1Cl)CC1CCCO1` (configuration not stated), the Saluretic potency with Canis familiaris [12] was 250 u equiv min-1; in the data set on Rattus norvegicus [7], below 0.2 u equiv; in the data set listed under Rattus norvegicus [8], below 0.3 u equiv.
